Data reported in PMC11904669 (ACS Omega, 2025).
*1 amine or outer side, *2 acyl side, *3 side chain or, on linkers, in order; H or OH if unused. Where a SMILES comes first, the peptide text is derived from it. Where no end group is shown, it is not given here. Side-chain parts run from the residue outwards. The star is where a group is joined. C20 diacid = O=C(O)CCCCCCCCCCCCCCCCCCC(=O)*; γGlu = O=C(O)[C@H](CCC(=O)[*:2])N[*:1]; PEG2 = NCCOCCOCCC(=O)O

Experiments:
[1] = tested on: CCl4-induced liver fibrosis model; experiment: Liver histology; format: in vivo, mouse; details: CCl4 mice, 250 μg/kg i.p. daily for 4 weeks
Method in brief: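 CCl4 model: male C57BL/6J mice, s.c. 20% CCl4 in corn oil every 2 days for 8 weeks, test compound 250 μg/kg i.p. daily during the last 4 weeks. Livers were fixed in 10% formaldehyde, deparaffinized and rehydrated. Sections got H&E, Sirius red (10 fields at 20× per liver) and IHC for α-SMA and COL1α1. Positive area was quantified excluding large bile ducts and vessels; n = 5.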

[2] = tested on: CCl4-induced liver fibrosis model; experiment: Serum ALT, CCl4-induced liver fibrosis model; format: in vivo, mouse; details: CCl4 mice, 250 μg/kg i.p. daily for 4 weeks
Method in brief: (§1)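 CCl4 (20% in corn oil, s.c., every 2 days, 8 weeks) fibrotic male C57BL/6J mice received test compound 250 μg/kg i.p. daily for the last 4 weeks. After the final dose, mice were fasted 9 h and euthanized 8 h later. Blood was drawn retro-orbitally under anesthesia and spun at 1000g for 15 min; serum was stored at −80 °C. ALT or AST was measured by commercial kit; n = 5.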

COL1α1 = experiment: Western blot of COL1α1; format: cell-based, human; details: TGF-β-treated LX2 cells, 10 μM, 24 h, Western blot (Figure 4)
p-Smad3 = experiment: Western blot of p-Smad3/Smad3 in liver, CCl4-induced liver fibrosis model; format: in vivo, mouse; details: CCl4 mice, 250 μg/kg i.p. daily for 4 weeks
Method in brief: (§2)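 Male C57BL/6J mice with CCl4 fibrosis (20% in corn oil s.c., every 2 days, 8 weeks) received test compound 250 μg/kg i.p. daily over the final 4 weeks. Liver tissue was snap-frozen and stored at −80 °C, then lysed in RIPA buffer and BCA-quantified. Samples went through SDS-PAGE and PVDF transfer, overnight primary antibody at 4 °C, and ECL. Phospho-protein densitometry was normalized to GAPDH; n = 5.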

[3] = tested on: CCl4-induced liver fibrosis model; experiment: Hydroxyproline in liver tissue, CCl4-induced liver fibrosis model; format: in vivo, mouse; details: CCl4 mice, 250 μg/kg i.p. daily for 4 weeks, n = 5
Method in brief: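 Liver fibrosis was induced in male C57BL/6J mice (6–8 wk) by s.c. 20% CCl4 in corn oil (5 mL/kg) every 2 days for 8 weeks, with corn-oil controls. Test compound was given at 250 μg/kg i.p. daily for the final 4 weeks. Livers were snap-frozen in liquid nitrogen, kept at −80 °C, and assayed for hydroxyproline; n = 5.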

[4] = tested on: CCl4-induced liver fibrosis model; experiment: GSH in liver tissue, CCl4-induced liver fibrosis model; format: in vivo, mouse; details: CCl4 mice, 250 μg/kg i.p. daily for 4 weeks, n = 5
C57BL/6J mice = experiment: General observation of mice during peptide treatment; format: in vivo, mouse; details: CCl4 mice, 250 μg/kg i.p. daily for 4 weeks
Method in brief: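 Male C57BL/6J mice (6–8 wk, 20–24 g) received 20% CCl4 in corn oil s.c. (5 mL/kg) every 2 days for 8 weeks, with corn-oil-injected controls. Test compound was given i.p. at 250 μg/kg daily over the last 4 weeks. Appearance, behavior and food intake were observed, and body weight was monitored (n = 5−7).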

α-SMA = experiment: Western blot of α-SMA in TGF-β-induced LX2 cells; format: cell-based, human; details: TGF-β-treated LX2 cells, 10 μM, 24 h, Western blot (Figure 4)
Method in brief: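 LX2 human hepatic stellate cells were grown in DMEM with 10% FBS and 1% penicillin-streptomycin at 37 °C, 5% CO2. Cells were induced with TGF-β (10 ng/mL) with or without 10 μM test compound for 24 h. Lysates in RIPA buffer were BCA-quantified, run on SDS-PAGE and transferred to PVDF. Primary antibody was applied overnight at 4 °C, then ECL detection. Densitometry was normalized to GAPDH; n = 3.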

[5] = tested on: CCl4-induced liver fibrosis model; experiment: SOD in liver tissue, CCl4-induced liver fibrosis model; format: in vivo, mouse; details: CCl4 mice, 250 μg/kg i.p. daily for 4 weeks, n = 5
[6] = tested on: CCl4-induced liver fibrosis model; experiment: Serum AST, CCl4-induced liver fibrosis model; format: in vivo, mouse; details: CCl4 mice, 250 μg/kg i.p. daily for 4 weeks
Method in brief: as §1

Serum stability analysis = format: in vitro ADME
Method in brief: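 Peptide (5 mM) was incubated in mouse serum at 37 °C for 0, 0.25, 1, 2, 4, 8, 16 and 24 h. Reactions were quenched with ice-cold acetonitrile, vortexed 10 s and left 1 min. Water containing 1% TFA was then added, the mix was centrifuged at 13,000g for 10 min, and the supernatant was collected for analysis.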

p-ERK = experiment: Western blot of p-Erk/Erk in liver, CCl4-induced liver fibrosis model; format: in vivo, mouse; details: CCl4 mice, 250 μg/kg i.p. daily for 4 weeks
Method in brief: as §2

FN and COL1α1 = experiment: Western blot of FN and COL1α1 in TGF-β-induced LX2 cells; format: cell-based, human; details: 10 μM
LX2 cells = experiment: CCK-8 assay of cell growth; format: cell-based, human; details: high concentration 64.0 μM

## CC(C)C[C@H](NC(=O)[C@@H]1CCCN1C(=O)[C@H](Cc1ccccc1)NC(=O)CNC(=O)[C@@H]1CCCN1C(=O)[C@H](C)NC(=O)[C@H](CCCCNC(=O)CCOCCOCCNC(=O)CCOCCOCCNC(=O)CC[C@H](NC(=O)CCCCCCCCCCCCCCCCCCC(=O)O)C(=O)O)NC(=O)CNC(=O)[C@H](Cc1ccccc1)NC(=O)[C@@H](N)[C@@H](C)O)C(=O)NCC(=O)N[C@@H](CO)C(N)=O [S6-FA] (H-TFGK([PEG2-PEG2-γGlu-C20 diacid])APGFPLGS-NH2)
[1]; n = 5
  collagen deposition (Sirius red): more efficacious outcomes in reducing collagen deposition compared to T6-S
[1]; versus control group and T6-S group
  fibrosis markers α-SMA and COL1α1 (IHC): notably lower
[2]
  ALT serum level: remarkably reduced
COL1α1
  expression of COL1α1: conspicuously decreased
p-Smad3
  phosphorylation of Smad3 in liver: effectively inhibited
[3]
  HYP content in liver tissue: significantly decreased
[4]
  content of GSH in liver tissue versus CCl4 group: significantly higher
C57BL/6J mice
  appearance, behavior, food intake, body weight: no abnormalities
α-SMA
  expression of α-SMA: conspicuously decreased
[5]
  content of SOD in liver tissue versus CCl4 group: significantly higher
[6]
  AST serum level: remarkably reduced
Serum stability analysis; mouse
  half-life at 5 mM: ~24 h
p-ERK
  phosphorylation of ERK in liver: effectively inhibited

## CC(C)C[C@@H]1NC(=O)[C@@H]2CCCN2C(=O)[C@H](Cc2ccccc2)NC(=O)CNC(=O)[C@@H]2CCCN2C(=O)[C@H](C)NC(=O)CNC(=O)CNC(=O)[C@H](Cc2ccccc2)NC(=O)[C@H]([C@@H](C)O)NC(=O)[C@H](CO)NC(=O)CNC1=O [S19] (cyclo(APGFPLGSTFGG))
FN and COL1α1
  effect on expression of FN and COL1α1: diminished the inhibitory impacts

## TFGGAPGFPLGS [T6-S]
LX2 cells
  growth of LX2 cells (CCK-8): did not affect the growth
Serum stability analysis; mouse serum, 37 °C, 5 mM peptide, RP-HPLC-MS, 1 h
  peptide detectable by HPLC after incubation in serum: 50%

## TFGGAPGFPLGSPLSSVFPR [T6, reference compound]
LX2 cells
  growth of LX2 cells (CCK-8): did not affect the growth

## TFGKAPGFPLGS [S6]
C57BL/6J mice
  appearance, behavior, food intake, body weight: no abnormalities
